Assay results from the EternaBench riboswitch data.

System: MS2 coat protein
Assay: apparent Kd, MS2 coat protein; higher = weaker binding; RNA-MaP array; FMN 200 µM where present
Procedure, shortened: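 Two titrations, one without ligand and one with constant ligand, were run with SNAP-549-labelled MS2 coat protein from 0.7 or 1.5 nM, doubling to 3 µM. The targets were designs transcribed by stalled E. coli RNA polymerase on Illumina sequencing-chip clusters, in 100 mM Tris-HCl pH 7.5, 80 mM KCl, 4 mM MgCl2, BSA, DTT, yeast tRNA and Tween-20. The apparent Kd is the median of filtered per-cluster binding-curve fits, with green signal normalised to red-channel RNA signal and control-cluster median Fmax.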

[1] = designed as: OFF switch for flavin mononucleotide, no ligand
[2] = ligand present: flavin mononucleotide, designed as: OFF switch for flavin mononucleotide
[3] = designed as: ON switch for flavin mononucleotide, no ligand
[4] = ligand present: flavin mononucleotide, designed as: ON switch for flavin mononucleotide

| Sequence | apparent Kd [1] | apparent Kd [2] | apparent Kd [3] | apparent Kd [4] |
| --- | --- | --- | --- | --- |
| AUGGAACAUGAGGAUCACCCAUGUGAGGAUAUCGUCGGCGCGCUUGAAACGAGCUGCCCGAGAAGGCACAGUGG | 160 nM | 238 nM | – | – |
| GGGCUGUCAGGAUAUGCUAGUGCUAGUGAAAGCUAGUGCUAGUAGAAGGGACAUGAGGAUCACCCAUGUGGCCC | 31.4 nM | 30.9 nM | – | – |
| GCAACGCCUGACAUGAGGAUCACCCAUGUUAGAUUGUUAUGUCAGGAUAUUGUCUCGAAACGAGACGAGAAGGGAUAUGUUGCU | – | – | 1110 nM | 39 nM |
| AAUUUACAGGGAGGAUAUACAUGAGGAUCACCCAUGUCAUCAUAUGAUAUUUCUUUUGUAUGAGUGUAGAAGGCCCAACUACCA | 18.2 nM | 18.3 nM | – | – |
| CAUAACUUUUCUCAUGUAAACAUGAGGAUCACCCAUGUAAUGAGAAGGAGGAGGCAGAGAGAAUCCUAGGAUAUCAGAAUUGUU | 6.77 nM | 6.43 nM | – | – |
| GCAAGUACGAGAGGAUAUUGACAUGAGGAUCACCCAUGUAUUUGGGAGUGUUCACUGAAUUCUUACGAGAAGGCUCGUACAUGC | 246 nM | 232 nM | – | – |
| GCCUGUGAAGGAUAUACAUGAGGAUCACCCAUGUGGCGGGCAUACCCGCCGAGACCGUGUAGAAGGUCAUAGUA | 67.5 nM | 57.6 nM | – | – |
| GAAUAAUUGAUCCUUUUUUAUUACAUGAGGAUCACCCAUGUGCAGGAUAUCGAGAGUUUUAGAUUCGAGAAGGGCAAGAACUGU | 905 nM | 629 nM | – | – |
| CGUAGGAUCCAGAAGGCAUGUACAUGAGGAUCACCCAUGUCAAUAGACAUGAGGAUAUGGAUCCUACGAAAAGUGCGAAAGCAC | – | – | 10.5 nM | 4.49 nM |
| CUGUGACGGUGCGCAAGUGUACGUAGAAGGGUCACAUGAGGAUCACCCAUGUGGGCCUGCGAGUGACAGGAUAUACGUGCGUGC | 6.39 nM | 12.4 nM | – | – |
| GUAACUCAUGUAGGAUAUGCAUGGCGAAGCUACGCAGAAGGACAUGAGGAUCACCCAUGUUCUAGCGUCUGGAUACAGAUGCAA | 85.7 nM | 327 nM | – | – |
| UUUGACAGCUAGAGUUGUUAAGUACAUGAGGAUCACCCAUGUCAGGAUAUCCUUCCGCAAUGCGAGGAGAAGGGACAGGGUCCC | 104 nM | 232 nM | – | – |
| CUUUGCGUUAGAGGAUAUAUUGUGUGUUACACAAUAGAAGGCUAAACAAACAUGAGGAUCACCCAUGUUGUCCAUGUCGUCGGC | – | – | 16.8 nM | 21 nM |
| CUACGCUAGGAGAAGGGCUAGAGUGUGAUAUAUUUGCCCGCGAGCACAUGAGGAUCACCCAUGUAGCAGGAUAUCCAAGCCGGU | 7.59 nM | 16.8 nM | – | – |
| GGUGCCAUGUAGAAGGCAGAUCUGAUUCAGAUCUGAGGAUAUACAUGAGGAUCACCCAUGUAAAGGCACCGCACGAGAGUGCAA | 6.51 nM | 8.81 nM | – | – |
| AAAUGCUGAGGAUAUACAUGAGGAUCACCCAUGUACUAAACUCGCAAGGGCAUCCGGUGUAGAAGGCAGCCUCA | 17.3 nM | 39.7 nM | – | – |
| AUAAUUAUAUAUUUCCCAAGAAUCAGAAGGCGUUACAUGAGGAUCACCCAUGUUUUGUAUAGUAACGAGGAUAUGAUAUGGAAA | 16.3 nM | 14.5 nM | – | – |
| GGUACGUCCACAGGAUAUGCGAAACAAGAAACCGCAGAAGGGUGAGGCGUCAGGACCCUGGACAUGAGGAUCACCCAUGUGCGU | – | – | 113 nM | 15.4 nM |
| UGUGUGUGACAGGAUAUGCUGGUUGUGAGGCGGGUAGAAGGGUCUACAUGAGGAUCACCCAUGUGGCCGGUUGG | 18.7 nM | 18.7 nM | – | – |
| AACAGUACAGGAUAUACAUGAGGAUCACCCAUGUGAGAAUUAAGUGGAAAACCACAAAGUAGAAGGGUACUGGA | 29.8 nM | 269 nM | – | – |
| GCAUGUAUAUAAGGAUAUGCAUCACUGAGAAAUUUAGUGAGGAAGAUCACAUGAGGAUCACCCAUGUAGAAGGUAUAUACGUGC | 8.23 nM | 53.2 nM | – | – |

| Sequence | apparent Kd [1] | apparent Kd [2] | apparent Kd [3] | apparent Kd [4] |
| --- | --- | --- | --- | --- |
| GGACGUCACAUUUACAUGAGGAUCACCCAUGUCUCUUGACAUGAGGAUAUGUAUACUAAUUGUAUACAGAAGGCAUGGACGUCC | – | – | 1010 nM | 168 nM |
| GGGUCAACAUGAGGAUCACCCAUGUAGGAUAUCGCUAUUGUAAUCAUGAAACAUGAUUACAAUAGCGAGAAGGACAUAUGCUUU | 12.3 nM | 25.4 nM | – | – |
| GAUGUAUUCGUAGGAUAUCCGUCGCCACCGUGUGGAGAAGGACGAACAUGAGGAUCACCCAUGUAUCAUGGUGUGGACGCUUUC | 287 nM | 315 nM | – | – |
| GUUAUAGGAGGAUAUACAUGAGGAUCACCCAUGUCUCACCCAUGGCAACGAACCUAUUGUAGAAGGCUUGAAGA | 74.5 nM | 182 nM | – | – |
| UGACAUAUAUAGAAGGGUAGUAGGGUUUUACAUGAGGAUCACCCAUGUAUUAUAGGAUAUGUGUAAAGUUAUUAUUAAAGUAAA | 22.5 nM | 17.2 nM | – | – |
| CCGGGUCGGGAGGAUAUUCGGGCCCAAGGGCUUGGAGAAGGCUCGACAUGAGGAUCACCCAUGUAAGUGUAAGG | 345 nM | 698 nM | – | – |
| AUUGAUGUUGAGGAUAUGCUUAUAUUUAUACUUGCAGAAGGCGAUACAUGAGGAUCACCCAUGUUCAUGGAAGU | 31.3 nM | 33.8 nM | – | – |
| UCGACCGGCGCCGGUCGAACAUGAGGAUCACCCAUGUACUCCAGAAGGCCGCCCAAGAACGGAGUGGAGGAUAUGGAGGUUCUC | – | – | 77.1 nM | 22.3 nM |
| UUCAUGUGAGGAUAUGCGGCGCCAGGCGAGCCUGGCACUGAGCAGAAGGCACAUGAGGAUCACCCAUGUGCUCC | 33.5 nM | 73.5 nM | – | – |
| ACUAUACGAGGAUAUACUGACGGGCCUCAGGCAUACAUCAGACAUGAGGAUCACCCAUGUAGAAGGCGUAUACU | 104 nM | 40.6 nM | – | – |
| GUGUACAGAGGAUAUACUCGAAUCUAGCGAAGCUAGGUUUGACAUGAGGAUCACCCAUGUAGAAGGCUGUACAC | 14.6 nM | 18.9 nM | – | – |
| ACAGCGAUGGUUAGGAUAUCCACGAGUACUUCGUCGGAGAAGGAACAUGAGGAUCACCCAUGUAGAUCCCAGGG | 146 nM | 319 nM | – | – |
| AACCGGGAGAAGCAGGAUAUUGCCUCUUCAACAUGAGGAUCACCCAUGUAAGUAAAUUGACGAUACAAGAAGGGCUGCUCCUUAC | – | – | 118 nM | 38.1 nM |
| AAGGCGAGAGGAUAUACAUGAGGAUCACCCAUGUGUCGGCCCUCCGCAUAUGCCUUGUGUAGAAGGCUCCCGAA | 16.5 nM | 22.9 nM | – | – |
| UGAUUUUCUUCUAACUAUCACCACAUGAGGAUCACCCAUGUCAAGGAUAUAGAGCGCGCUGGGUUCUAGAAGGUGGCGUGCCAA | 7.52 nM | 6.47 nM | – | – |
| GGUUAUUGCAAGGAUAUGCUUUUUUUUUAUAUUGCAGAAGGUGCAACAUGAGGAUCACCCAUGUUGGAGGGUUU | 24.5 nM | 42.9 nM | – | – |
| GGCAGUCCGACACAGGAUAUGGGUAACGAAACAUGAGGAUCACCCAUGUGGAAACAUCGGGUUGCCUAGAAGGGUGGAAAGAUUG | – | – | 117 nM | 32.1 nM |
| CAAAGUUGGUAAGGAUAUCCCACAUUAUUCUGACCCGUGCAAGCUACAUGAGGAUCACCCAUGUGGGAGAAGGUGCGGUAAAGA | 6.16 nM | 6.11 nM | – | – |
| UUGGACGUCGUAGGAUAUGUAGGAUAUUCCUACAUGAGGAUCACCCAUGUUGACAUGGAAGAAGGACAGAAGGAGGAUGUCCAU | – | – | 303 nM | 7.18 nM |
| AUAUUGUGAGGAUAUGAACUUAGUAUCGAAAGUUACUAAGUUCAGAAGGCACAUGAGGAUCACCCAUGUUUCUC | 72.1 nM | 972 nM | – | – |
| UUGUAAUGAUUAGGAUAUUAUUAAUAGAACUUUAUGAUAUACAUGAGGAUCACCCAUGUUACUUAUAAGAAGGAAUCGUAUUAU | 21.2 nM | 16.8 nM | – | – |
